Rows were chosen to be rich in hits. Some 3.7% of all compounds tested hit in one or more screens of this group.
SR-BI DiI inh: mouse SR-BI HDL lipid transfer inhibition. inhibition, % at 12.5 µM. ldlA[mSR-BI] CHO cells, DiI-HDL uptake fluorescence, 3 h. Q61009. actives 0.96% (n = 320,000);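 active = mean replicate inhibition of at least 70% and a set share of replicates each scoring 70 or more; inconclusive = meets just one of the two criteria; inactive = fails both criteria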
Target sequence (Q61009 whole entry, looked up): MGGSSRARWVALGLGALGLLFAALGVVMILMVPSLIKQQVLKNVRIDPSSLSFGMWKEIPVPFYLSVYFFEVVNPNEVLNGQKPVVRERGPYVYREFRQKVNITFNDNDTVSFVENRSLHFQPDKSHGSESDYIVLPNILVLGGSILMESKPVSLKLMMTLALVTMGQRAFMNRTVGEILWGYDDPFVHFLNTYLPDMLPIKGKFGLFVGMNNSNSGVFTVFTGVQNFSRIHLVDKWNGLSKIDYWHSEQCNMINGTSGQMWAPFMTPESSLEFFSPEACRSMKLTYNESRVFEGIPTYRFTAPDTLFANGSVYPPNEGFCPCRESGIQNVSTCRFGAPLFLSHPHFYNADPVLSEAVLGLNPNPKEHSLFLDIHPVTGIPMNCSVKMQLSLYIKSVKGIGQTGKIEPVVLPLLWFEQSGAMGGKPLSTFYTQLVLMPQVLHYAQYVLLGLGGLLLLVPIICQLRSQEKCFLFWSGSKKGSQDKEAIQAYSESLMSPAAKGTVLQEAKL
AHR activator: activates the human aryl hydrocarbon receptor; activation, % at 5 µM; actives 2.5% (n = 320,000); AID 2796; AHR-responsive luciferase reporter cells, luminescence; in the data active = activation above about 47%
GAA850 FXN act: frataxin GAA850 promoter activation | activation, % at 6 µM | actives 0.56% (n = 360,000) | HEK293 lucGAA850 FXN promoter luciferase reporter, 24 h; percent of 10 µM SAHA response;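 active = activation above the average of all compounds screened plus 3 SD, cutoff fixed separately per campaign, cut at about 7.5% in these data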
SR-BI DiI-HDL act: activators of SR-BI mediated HDL lipid uptake; CHO ldlA[mSR-BI] cells, DiI-HDL uptake fluorescence, 3 h; 100 = double the neutral-control signal; actives 0.096% (n = 320,000); activation, % at 12.5 µM;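 active = mean replicate activation of at least 60% and every replicate at or above 60%; inconclusive = mean or all-replicate condition met, but not both; inactive = mean below 60% and not all replicates reaching 60%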
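Assay system: CHO ldlA[mSR-BI] cells, LDL receptor-null, SR-BI overexpressing; medium: Ham's F12 with 0.5% BSA, HEPES 25 mM, pH 7.4; also added: DiI-HDL 10 µg/mL; timing: 3 h uptake period with compound, 37 °C; signal: DiI fluorescence, bottom read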
JMJD2C inh: inhibitors of human GASC-1 (JMJD2C) demethylase. Q9H3R0. GST-JMJD2C(1-420) H3K9me3 demethylation, DELFIA europium. inhibition, % at 2.35 µM. actives 0.069% (n = 330,000). AID 2099;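 active = more than half of a compound's replicate wells show inhibition beyond 50%, single wells judged on their own value; inconclusive = some, but no more than half, of replicates pass 50% inhibition; inactive = no replicate passes 50% inhibition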;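 note: signal counts dimethyl H3K9 product captured on neutravidin plate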
A number is an active result; - = inactive; ? = inconclusive; . = no result given.

SMILES	SR-BI DiI inh	AHR activator	GAA850 FXN act	SR-BI DiI-HDL act	JMJD2C inh
Cc1nccn1CC(=O)c1ccccc1	.	.	-	.	.
Cc1[nH][nH]c(=O)c1N=Nc1ccc(Cl)cc1	-	51	-	-	-
Nc1c(C(=O)N2CCOCC2)sc2nc3c(cc12)CCCC3	-	49	-	-	-
O=c1nc2sc3ccccc3n2c(=O)n1-c1ccc(Cl)cc1	-	52	-	-	-
CC(=O)Nc1ccc(C2=CC(=O)C[C@H](c3ccc4c(c3)OCO4)C2)cc1	-	-	-	-	-
c1ccc(N2CC3CCc4ccccc4C3=N2)cc1 (configuration not stated)	-	56.5	-	-	-
Cc1cc(N2CCN(C)CC2)ccc1NC(=O)c1cccc(S(=O)(=O)N2CCc3ccccc3C2)c1	-	-	-	-	-
CC(=O)Nc1ccc(NC(=O)CN(c2ccc(C34CC5CC(CC(C5)C3)C4)cc2)S(C)(=O)=O)cc1	.	-	9.5	.	-
O=C(Nc1ccc(Br)cc1F)c1sccc1-n1cccc1	-	103	-	-	-
COc1ccccc1-c1cc(C(=O)N/N=C/c2ccc(C)s2)c2ccccc2n1	77	-	-	-	-
O/N=C/c1cn(-c2ccccc2)nc1-c1cccnc1	-	51	-	-	-
O/C(=C\c1nc2ccccc2nc1/C=C(\O)c1ccccc1)c1ccccc1	-	70	-	-	-
CCOc1cccc(C(=O)Nc2cc(C)ccc2NC(=O)c2ccco2)c1	-	.	-	-	-
Cc1cc(N)n(-c2nc(-c3cccnc3)nc3ccccc23)n1	-	61.1	-	-	-
Cc1ccc(-c2c(C(=O)N/N=C/c3c[nH]c4ccccc34)nnn2-c2nonc2N)cc1	85	-	-	-	-
CCC(C)(C)NC(=O)C(c1ccc(OC)cc1)N(Cc1ccc(OC)cc1)C(=O)CCC(=O)Nc1cc(C)on1 (configuration not stated)	-	-	-	-	-
O=C(CN1C(=O)CCSc2ccccc21)NC1CCCCC1	-	-	-	-	-
O=C(N/N=C/c1ccc(OC(F)F)cc1)c1ccc(CSc2nc3ccccc3[nH]2)cc1	82	-	-	-	-
Cc1cc(C)c(C(=O)COC(=O)C2CCN(c3ccc(C(F)(F)F)cn3)CC2)c(C)c1	-	-	-	-	-
COc1ccc(CCNc2oc(-c3ccc(C)cc3)nc2C#N)cc1OC	-	69	-	-	-
CC1CCN(c2ccc(-c3ccc(NC(=O)C(F)(F)F)cc3)nn2)CC1	-	50	-	-	-
COc1ccc(/C=N/NC(=O)c2ccccc2Cl)cc1CSc1nc2ccccc2s1	-	-	-	-	-
Cc1ccc(Cl)cc1NC(=S)N1CCC(c2ccccc2)C1 (configuration not stated)	.	-	-	.	-
COc1cc(OC)cc(-c2nc(-c3ccc(Br)cc3)no2)c1	-	-	-	-	-
COc1ccc(NC(=O)Nc2ccc(C)cc2Br)c(OC)c1	-	-	-	-	-
SMILES	SR-BI DiI inh	AHR activator	GAA850 FXN act	SR-BI DiI-HDL act	JMJD2C inh
O=C(Nc1cccc(F)c1)C1CCN(C(=O)c2ccccc2Cl)CC1	-	-	-	-	-
COc1cc2c(cc1OC)C(c1ccc(-c3ccc(Cl)c(Cl)c3)o1)=NCC2	-	63	-	-	-
CCC(C)NC(=O)c1cc2c(=O)n3cccc(C)c3nc2s1 (configuration not stated)	-	65.1	-	-	-
Cc1c(OCC(=O)N2CCC(C(=O)O)CC2)ccc2c3c(c(=O)oc12)CCCC3	-	-	-	-	-
CCOc1cc(/C=C2\SC(=O)N=C2N)ccc1O	-	48	-	-	-
COc1ccccc1-c1nn2c(=O)cc(C)nc2s1	-	62.2	-	-	-
O=C(/C=C/c1cccs1)c1cc(Br)ccc1OC(=O)N1CCOCC1	-	53	-	-	-
CNC(=O)c1cc2c(s1)-c1ccccc1CC2	-	75	-	-	-
O=C(O)c1ccc(COc2ccccc2/C=C2\NC(=O)N(Cc3ccccc3F)C2=O)cc1	-	-	-	-	-
Cc1ccc(C2=C(O)c3ccccc3C(=O)C2=O)cc1	-	-	-	-	-
Cc1ccn2c(NC3CCCC3)c(-c3ccncc3)nc2c1	-	-	-	-	-
CN=c1sc(C(=O)Nc2ccccc2)c(C)n1C	-	71.5	-	-	-
CN(C(=O)COC(=O)c1ccc2c(=O)n3c(nc2c1)CCC3)C1CCS(=O)(=O)C1 (configuration not stated)	-	-	-	-	-
C=CCN1C=C/C(=C\C=C(C#N)C#N)c2ccccc21	-	53	-	-	-
COc1nnc(-c2ccc(N3CCCCC3)c(NC(C)=O)c2)c2ccccc12	-	78	-	-	-
O=C(NNC(=O)c1ccccc1O)c1cc2ccccc2o1	145	68	-	-	-
COc1cc2ccccc2cc1C(=O)Nc1nccs1	-	56.9	-	-	-
COc1ccccc1NC(=O)c1c(Nc2ccccc2F)sc(C(=O)Nc2cccc(Cl)c2)c1N	74.6	-	-	-	-
O=C(Nc1ccc(N2CCN(C(=O)c3ccco3)CC2)c(Cl)c1)c1cc2ccccc2o1	81.5	-	-	-	-
O=C(Nc1nncs1)c1cc(S(=O)(=O)N2CCOCC2)ccc1Cl	-	-	-	-	-
O=C(Nc1ccc2c(c1)OCO2)c1cccc(Cl)c1	-	49	-	-	-
COC(=O)c1cn(C(=O)c2cc(Br)ccc2Cl)c2ccccc12	-	-	-	-	-
Cc1ccc(-c2c(C(=O)N/N=C/c3sccc3C)nnn2-c2nonc2N)cc1	85	-	-	-	-
CCC(=O)NNc1nc2c(C)cccc2s1	-	-	-	-	-
OC(c1ccc(Cl)cc1)c1ncc(-c2ccccc2Cl)[nH]1 (configuration not stated)	.	.	-	.	.
SMILES	SR-BI DiI inh	AHR activator	GAA850 FXN act	SR-BI DiI-HDL act	JMJD2C inh
C#CCSc1nc(-c2ccccc2)cc(C(F)(F)F)c1C#N	-	64	-	-	-
OC(COCc1ccc(Cl)cc1)CN1CCN(c2ccccn2)CC1 (configuration not stated)	-	-	-	-	-
CN(Cc1ccc(Br)cc1)CC(O)COc1cccc(Br)c1 (configuration not stated)	-	-	-	-	-
Cc1cc2nc(-c3cccnc3SCC(=O)NC(C)C)[nH]c2cc1C	-	53.5	-	-	-
COc1ccccc1-c1nc(-c2ccc(Br)cc2)no1	-	64	-	-	-
COc1ccccc1-c1nnc(NC(=O)C(C)SC2=NCCS2)s1 (configuration not stated)	-	57	-	-	-
Cc1cc(C)cc(OCCNC(=O)CCc2ccccc2)c1	-	-	-	-	-
COC(CN1CCc2c(C)nc3c(C#N)cnn3c21)OC	-	-	-	-	-
CC1CN(c2oc(-c3cccs3)nc2C#N)CC(C)O1 (configuration not stated)	-	67	-	-	-

Screening data as filed in PubChem BioAssay.
